Assay results: ChEMBL document CHEMBL4270554, “Discovery of the cancer cell selective dual acting anti-cancer agent (Z)-2-(1H-indol-3-yl)-3-(isoquinolin-5-yl)acrylonitrile (A131)” (Eur J Med Chem, 2018)

Key:
HT-29 = experiment: Antiproliferative activity against human HT-29 cells after 72 hrs by MTT assay; format: functional; details: HT-29, 72 h
Procedure, shortened: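 Cells cultured at 37 °C, 5% CO₂ in medium with 10% FBS and penicillin/streptomycin, used within 12-20 passages. Seeded at 2.5×10^3 cells/well for 24 h, then compound added from DMSO stocks at 200-fold final concentration (final DMSO 0.5% v/v). After 72 h, 0.5 mg/mL MTT for 3 h, formazan dissolved in DMSO, A570 read. IC50 from sigmoidal fit; three independent determinations.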

Mus musculus = experiment: Toxicity in BALB/c athymic nu/nu mouse xenografted with human HCT15 cells assessed as effect on body weight at 20 mg/kg, ip bid administered 12 days; format: organism-based; details: in vivo, 288 h
Procedure, shortened: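 Female BALB/c nu/nu mice aged 5–7 weeks, implanted subcutaneously in the flank with 5×10^6 HCT15 cells. At mean tumour 100–300 mm³, randomised into groups of 6. Given 20 mg/kg ip twice daily for 12 days, vehicle 10% DMSO/50% PEG400 in water pH 5.0.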

N#C/C(=C\c1cccc2cnccc12)c1c[nH]c2ccccc12
GI50 (HT-29): 900 nM
Activity (Mus musculus): Non-Toxic
